# Results gathered from unrelated publications.
# Target: Dual specificity tyrosine-phosphorylation-regulated kinase 2 (DYRK2, Homo sapiens, UniProt Q92630)
# Technique: competition with immobilised ligand
# One construct used (Q92630 1-601): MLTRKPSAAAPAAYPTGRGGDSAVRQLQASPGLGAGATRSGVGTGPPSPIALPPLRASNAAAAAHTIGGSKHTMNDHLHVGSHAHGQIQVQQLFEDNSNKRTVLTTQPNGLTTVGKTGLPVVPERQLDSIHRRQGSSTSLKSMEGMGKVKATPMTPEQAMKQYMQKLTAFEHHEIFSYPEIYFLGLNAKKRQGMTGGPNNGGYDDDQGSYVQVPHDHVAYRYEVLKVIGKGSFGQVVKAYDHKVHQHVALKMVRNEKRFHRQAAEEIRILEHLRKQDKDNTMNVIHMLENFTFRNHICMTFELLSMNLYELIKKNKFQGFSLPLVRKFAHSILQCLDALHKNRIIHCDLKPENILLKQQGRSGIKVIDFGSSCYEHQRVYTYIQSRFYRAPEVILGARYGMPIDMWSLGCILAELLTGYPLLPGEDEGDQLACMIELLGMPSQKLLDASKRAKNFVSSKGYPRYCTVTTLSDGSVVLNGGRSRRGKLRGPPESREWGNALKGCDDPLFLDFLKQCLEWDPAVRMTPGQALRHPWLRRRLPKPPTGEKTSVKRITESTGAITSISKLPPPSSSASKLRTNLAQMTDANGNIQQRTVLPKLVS
SMILES,observed,concentration,remaining binding [%]
FC(F)(F)Oc1cccc(-c2cnc3ccc(-c4ccncc4)nn23)c1,cell-free assay,5 µM,5
O=C(c1ccc(Nc2nccc(-c3cc4ccccc4s3)n2)cc1)N1CCC(N2CCCC2)CC1,binding,1 µM,3.9
CNC(=O)[C@@H]1CC[C@@H](n2c(-c3ccc4cnccc4c3)nc3ccc(C(=O)NCc4cccc(C(N)=O)c4)cc32)C1,binding,1 µM,86
C[C@H](c1ccc(F)cc1)N(Cc1cccc(C(=O)O)c1)C(=O)c1cnc2ccccc2c1,cell-free assay,1 µM,85
O=C(c1ccc(Nc2ncc(Cl)c(-c3ccc(Cl)s3)n2)cc1)N1CCC(N2CCCC2)CC1,binding,1 µM,3.8
COc1cc(-c2cn(C3CCc4ccccc4N(CC(F)(F)F)C3=O)nn2)ccc1-n1ccc(C)n1 (stereo not shown),cell-free assay,1 µM,94
CCN1CCN(Cc2ccc(C(=O)Nc3ccc(C)c(Oc4ccc5c(c4)CC(=O)N5)c3)cc2C(F)(F)F)CC1,binding,1 µM,95
COc1cnc(Nc2cccc(S(N)(=O)=O)c2)nc1N1CCN(c2ccccc2)CC1,binding,1 µM,70
C[C@@]1(Cc2ccc(C#N)cc2)C(=O)N(c2cc(Cl)cc(Cl)c2)c2ncc(C(=O)NC3(c4nc(C5CCC5)no4)CC3)n21,cell-free assay,1 µM,93
O=C(NCC1CCOCC1)c1n[nH]cc1NC(=O)c1c(F)cccc1F,binding,1 µM,8.3
CS(=O)(=O)N1CCCC(NC(=O)[C@H](CCC2CCCCC2)NC(=O)c2ccc(CNc3ncnc4c3nnn4-c3ccccc3)cc2)C1 (stereo partly shown),cell-free assay,0.1 µM,100
O=C(c1ccc(Nc2ncc(Cl)c(-c3cc4ccccc4s3)n2)cc1)N1CCC(N2CCCC2)CC1,binding,1 µM,3.1
COc1ncc2cc3ccccc3nc2c1C#N,cell-free assay,5 µM,85
